Shown are actives, neighbours in structure and some others; about 1.9% of the full set was active somewhere.
p-CIP stab down = p/CIP-EGFP fusion destabilizers, primary screen, fluorescence, F442A cells; Q05BA5; 16 h; decrease of EGFP signal, % at 10 µM; 290,000 tested, 0.01% active;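 active means EGFP signal decrease of at least 30% at 10 µM or well 3 SD below plate mean, unless failing retest; inactive means the rest, including hits failing retest or dose response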
VIM-2 inh = VIM-2 metallo-beta-lactamase inhibitors, primary screen, biochemical, epi-absorbance readout, Pseudomonas aeruginosa enzyme. purified VIM-2, nitrocefin hydrolysis, epi-absorbance fluorescence. inhibition, % at 5.6 µM. 290,000 tested, 0.89% active. AID 1527, 2009;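 active means inhibition above the mean of all tested compounds plus 3 SD, cutoff set per screening run, cut at about 7.5% in these data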;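 further: red hydrolysis product quenches plate fluorescence so inhibitors raise well fluorescence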
Fh CTSL1 inh = Fasciola hepatica cathepsin L1 inhibitors, primary screen, counter-screen for PFM18AAP inhibitor project, biochemical, QFRET, fluorogenic peptide substrate; AID 1906, 2009; 300,000 tested, 0.49% active; inhibition, % at 5.96 µM; recombinant F. hepatica cathepsin L1, Z-Leu-Arg-MCA fluorescence;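 active means inhibition above the mean of all tested compounds plus 3 SD, set per screening campaign, cut at about 17% in these data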
T cell modulator = modulators of CD8 T cell-vesicle binding, primary screen, mouse 2C CD8+ T cells, flow cytometry; response (vesicle binding), % at 7 µM; 2C CD8+ T cell-vesicle binding; active compounds read low; AID 2052, 2009; 330,000 tested, 0.068% active;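 active means response, share of CD8 T cells binding vesicles, and their 90th percentile fluorescence all below set limits, cut at about 80% in these data, passing the limit was not always enough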;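 further: values below 100% mean blocked vesicle binding to the CD8+ T cells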
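System: murine 2C transgenic CD8+ T lymphocytes; also added: QL9-loaded Drosophila micro-vesicles; times: binding 1.5 h at 37 °C; measured by: flow cytometry, PE anti-B7-1 (FL2) versus Alexa647 anti-CD8 (FL8), PFA-fixed; control set: Peptide-free naked vesicles (low) and QL9 vesicles with 0.7% DMSO vehicle (high)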
SUMO HTRF inh = inhibitors of in vitro SUMOylation cascade, primary screen, biochemical, HTRF, uHTS | inhibition, % at 35 µM | HTRF SUMOylation assay, SAE1/SAE2 + UBC9 | SUMO-conjugating enzyme UBC9 (Homo sapiens), P63279 | 290,000 tested, 0.36% active; in the data active means inhibition above about 50%, passing the limit was not always enough
Target sequence (P63279 whole entry, looked up): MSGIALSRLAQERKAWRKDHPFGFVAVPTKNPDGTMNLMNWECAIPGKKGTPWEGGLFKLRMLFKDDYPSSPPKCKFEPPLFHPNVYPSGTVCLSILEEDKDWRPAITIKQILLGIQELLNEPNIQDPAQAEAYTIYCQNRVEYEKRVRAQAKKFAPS
IMP-1 inh-1 = IMP-1 metallo-beta-lactamase inhibitors, primary screen, biochemical, epi-absorbance readout, Pseudomonas aeruginosa enzyme; inhibition, % at 5.6 µM; metallo-beta-lactamase IMP-1 (Pseudomonas aeruginosa); purified IMP-1, nitrocefin hydrolysis, epi-absorbance fluorescence; 290,000 tested, 0.45% active; AID 1556, 2009;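 active means inhibition above the mean plus 3 SD of all compounds in the same screening run, cut at about 4.5% in these data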
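System – purified recombinant IMP-1 beta-lactamase · Input – IMP-1 dispensed at 0.2 nM · Timing – 15 min preincubation plus 25 min reaction at 25 °C · Signal – Epi-absorbance fluorescence, 480 nm excitation, 530 nm emission · Measure – percent IMP-1 inhibition derived from blank-referenced optical density · Controls – Enzyme-plus-DMSO low control, enzyme-free DMSO high control · Replication – singlicate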
IMP-1 inh-2 = IMP-1 metallo-beta-lactamase inhibitors, confirmation, selectivity assay for selective VIM-2 inhibitor project, biochemical, epi-absorbance readout, triplicate; purified IMP-1, nitrocefin hydrolysis, epi-absorbance fluorescence; inhibition, % at 5.6 µM; shares compounds with VIM-2 inh; 1,300 tested, under 10 active; call rule not given here
VIM-2 FRET inh = VIM-2 inhibitors in FRET format, confirmation, artefact control for selective VIM-2 inhibitor project, biochemical, epi-absorbance artifact exclusion; shares compounds with VIM-2 inh; purified VIM-2, CCF2 FRET substrate hydrolysis; inhibition, % at 5.6 µM; 1,300 tested, 23% active; AID 1857, 2009;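 active means inhibition above the mean of all tested compounds plus 3 SD, cut at about 19% in these data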
TEM-1 counter-1 = TEM-1 serine beta-lactamase inhibitors, counter-screen for VIM-2 inhibitor project, biochemical, epi-absorbance, HTS. shares compounds with VIM-2 inh. Purified TEM-1, nitrocefin hydrolysis, epi-absorbance fluorescence. inhibition, % at 5.6 µM. 1,300 tested, 3% active. AID 1866, 2009;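 active means inhibition above that campaign's mean inhibition plus 3 SD, cut at about 0.46% in these data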
Target sequence (P62593 whole entry, looked up): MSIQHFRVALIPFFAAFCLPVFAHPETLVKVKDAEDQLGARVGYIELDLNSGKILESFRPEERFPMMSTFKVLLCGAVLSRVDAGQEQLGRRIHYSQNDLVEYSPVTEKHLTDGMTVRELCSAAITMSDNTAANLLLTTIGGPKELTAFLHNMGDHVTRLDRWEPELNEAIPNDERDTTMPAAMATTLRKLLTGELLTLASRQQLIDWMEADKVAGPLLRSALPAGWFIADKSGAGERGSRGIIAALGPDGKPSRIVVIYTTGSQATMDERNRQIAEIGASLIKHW
VIM-2 confirm 2 = VIM-2 metallo-beta-lactamase inhibitors, confirmation, biochemical, epi-absorbance, hits shared with IMP-1 screen; shares compounds with VIM-2 inh; purified VIM-2, nitrocefin hydrolysis; inhibition, % at 5.6 µM; 1,300 tested, 96% active;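 active means inhibition of the VIM-2 beta-lactamase enzyme above about 11% from the earlier first-round screen, limit read from the data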
VIM-2 inh confirm = P. aeruginosa VIM-2 enzyme inhibition – biochemical, epi-absorbance, HTS, confirmation. 200 tested, 73% active. shares compounds with IMP-1 inh-1. AID 1860, 2009. purified VIM-2 enzyme, nitrocefin absorbance. inhibition, % at 5.6 µM; in the data active means inhibition above about 8%
TEM-1 counter-2 = Serine beta-lactamase TEM-1 inhibition, biochemical epi-absorbance counter-screen for IMP-1/VIM-2 inhibitor program | shares compounds with IMP-1 inh-1 | TEM-1 beta-lactamase, nitrocefin absorbance inhibition | inhibition, % at 5.6 µM | 200 tested, 50% active | AID 2184, 2009; in the data active means inhibition above about 0.66%
IMP-1 inh conf = IMP-1 metallo-beta-lactamase inhibitors, confirmation, biochemical, epi-absorbance, hits shared with VIM-2 screen; shares compounds with IMP-1 inh-1; purified IMP-1 enzyme, absorbance substrate hydrolysis; inhibition, % at 5.6 µM; 200 tested, 60% active; AID 2189, 2009; in the data active means inhibition above about 4.9%
Large screens that a line does not name were inactive (follow-up assays come after a bar, where shown).

Cc1cc(=O)oc2c(C)c(OCC(=O)N3CCN(Cc4ccccc4)CC3)ccc12	VIM-2 inh 45 | IMP-1 inh-2 inactive | VIM-2 FRET inh inactive | TEM-1 counter-1 inactive | VIM-2 confirm 2 60
O=c1[nH]c(=O)n(C2CCCCC2)c(O)c1/C=C/C=Nc1ccccc1	none
Cc1cc(OCC(=O)NCC2CCC(C(=O)O)CC2)c2c3c(c(=O)oc2c1)CCC3 (stereo not drawn)	none
CN1[C@H]2CC[C@@H]1C(C(=O)N1CCOCC1)=C(O)C2	none (no result: p-CIP stab down, VIM-2 inh, Fh CTSL1 inh, SUMO HTRF inh, IMP-1 inh-1)
COC1=CC2C3Cc4ccc(OC)c(O)c4C2(CCN3C)CC1=O (stereo not drawn)	none (no result: p-CIP stab down, VIM-2 inh, Fh CTSL1 inh, SUMO HTRF inh, IMP-1 inh-1)
CCC1=Nc2cc(C(=O)N3CCC4(CC3)OCCO4)ccc2Sc2ccc(Br)cc21	none
CCOC(=O)C1CCCN(c2ccc([N+](=O)[O-])c3nonc23)C1 (stereo not drawn)	VIM-2 inh 26, IMP-1 inh-1 27 (no result: Fh CTSL1 inh, T cell modulator) | VIM-2 inh confirm 28 | TEM-1 counter-2 34 | IMP-1 inh conf 23
Cc1cc(OCC(=O)NCc2cccnc2)c2c3c(c(=O)oc2c1)CCCC3	VIM-2 inh 33 | IMP-1 inh-2 inactive | VIM-2 FRET inh inactive | TEM-1 counter-1 inactive | VIM-2 confirm 2 40
CN1CCC(N(C)c2nc(-c3ccccc3)nc3ccccc23)CC1	VIM-2 inh 21 | IMP-1 inh-2 inactive | VIM-2 FRET inh inactive | TEM-1 counter-1 inactive | VIM-2 confirm 2 33
Cc1c(C)c2ccc(OCC(=O)N3CCN(Cc4ccccc4)CC3)cc2oc1=O	none (no result: p-CIP stab down, VIM-2 inh, Fh CTSL1 inh, SUMO HTRF inh, IMP-1 inh-1)
O=P(O)(O)Oc1ccccc1P(=O)(c1ccccc1)c1ccccc1	VIM-2 inh 17 | IMP-1 inh-2 inactive | VIM-2 FRET inh 23 | TEM-1 counter-1 inactive | VIM-2 confirm 2 21
